# From ChEMBL document CHEMBL5705886, “GSK1070916, a potent Aurora B/C kinase inhibitor with broad antitumor activity in tissue culture cells and human tumor xenograft models” (Mol Cancer Ther, 2009)
# The source made the active and inactive calls. The calls are words filed in the database; no cut-off is given here.
# Columns and labels:
# SEM cells = assay: Antiproliferative activity against human SEM cells assessed as inhibition of cell viability measured for 6 to 7 days by cell titer glo assay; assay type: functional, cell-based
# Summary of the method: (§1)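 Cells seeded in recommended growth medium, held overnight at 37°C in 5% CO2, then exposed to serial dilutions of inhibitor for 6–7 d. A time-zero plate was read with CellTiter-Glo at dosing. Luminescent viability read at the end. No-cell wells subtracted as background, data expressed as percent of DMSO control.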
# GDM-1 = assay: Antiproliferative activity against human GDM-1 cells assessed as inhibition of cell viability measured for 6 to 7 days by cell titer glo assay; assay type: functional, cell-based
# Summary of the method: (§2)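 Tumor lines plated in recommended growth media, overnight at 37°C, 5% CO2, then given serial dilutions; a T=0 plate read with CellTiter-Glo at dosing. After 6–7 d of exposure, viability read by CellTiter-Glo luminescence. No-cell wells subtracted, data expressed as % of DMSO control.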
# [1] = Toxicity in SCID nude mouse xenografted with human HL-60 cells assessed as drug tolerance at 100 mg/kg, ip administered once daily for 5 consecutive days with 2 days off scheduled for 2 cycles measured upto 60 days; settings: in vivo, 1440 h
# [2] = In vivo inhibition of Aurora B in human HCT-116 cells xenografted in athymic nude mouse assessed as reduction in HH3-S10 phosphorylation at 100 mg/kg, ip single dose measured upto 24 hrs relative to control; assay type: functional; parameters: scale not given: the % may be the effect or the level left
# [3] = Antiproliferative activity against human ALL-SIL cells assessed as inhibition of cell viability measured for 6 to 7 days by cell titer glo assay; assay type: functional, cell-based; summary of the method: as §2
# OCI-LY19 = assay: Antiproliferative activity against human OCILY19 cells assessed as inhibition of cell viability measured for 6 to 7 days by cell titer glo assay; assay type: functional, cell-based; summary of the method: as §1
# SW48 = assay: Antiproliferative activity against human SW48 cells assessed as inhibition of cell viability measured for 6 to 7 days by cell titer glo assay; assay type: functional, cell-based; summary of the method: as §1
# NCI-H157 = assay: Antiproliferative activity against human NCI-H157 cells assessed as inhibition of cell viability measured for 6 to 7 days by cell titer glo assay; assay type: functional, cell-based
# Summary of the method: (§3)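 Cells seeded in recommended growth medium, incubated overnight at 37°C in 5% CO2, then exposed to serial dilutions of inhibitor for 6–7 d. A parallel plate was read with CellTiter-Glo at compound addition as a T=0 value. The luminescent viability readout had no-cell background subtracted and was expressed as % of DMSO control.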
# MOLT-3 = assay: Antiproliferative activity against human MOLT-3 cells assessed as inhibition of cell viability measured for 6 to 7 days by cell titer glo assay; assay type: functional, cell-based; summary of the method: as §3
# MOLT-4 = assay: Antiproliferative activity against human MOLT-4 cells assessed as inhibition of cell viability measured for 6 to 7 days by cell titer glo assay; assay type: functional, cell-based; summary of the method: as §3
# COLO 201 = assay: Antiproliferative activity against human COLO201 cells assessed as inhibition of cell viability measured for 6 to 7 days by cell titer glo assay; assay type: functional, cell-based; summary of the method: as §2
# [4] = Toxicity in SCID nude mouse xenografted with human COLO 205 cells assessed as body weight loss at 25 to 100 mg/kg, ip administered once daily for 5 consecutive days with 2 days off scheduled for 2 cycles measured upto 60 days relative to control; assay type: organism-based; settings: in vivo, 1440 h, dose 25-100 mg/kg, time < 60 day
# K562 [5] = assay: Antiproliferative activity against human K562 cells assessed as inhibition of cell viability measured for 6 to 7 days by cell titer glo assay; assay type: functional, cell-based; summary of the method: as §3
# SW480 = assay: Antiproliferative activity against human SW480 cells assessed as inhibition of cell viability measured for 6 to 7 days by cell titer glo assay; assay type: functional, cell-based; summary of the method: as §1
# MDA-MB-453 = assay: Antiproliferative activity against human MDA-MB-453 cells assessed as inhibition of cell viability measured for 6 to 7 days by cell titer glo assay; assay type: functional, cell-based; summary of the method: as §3
# HL-60 = assay: Antitumor activity in human HL-60 cells xenografted in SCID mouse assessed as reduction in tumor growth at 100 mg/kg, ip administered once daily for 5 consecutive days with 2 days off scheduled for 2 cycles measured upto 60 days; assay type: functional, organism-based; settings: time 60.0 day
# BXPC-3 = assay: Antiproliferative activity against human BXPC-3 cells assessed as inhibition of cell viability measured for 6 to 7 days by cell titer glo assay; assay type: functional, cell-based; summary of the method: as §2
# [6] = Antiproliferative activity against human MV-522 cells assessed as inhibition of cell viability measured for 6 to 7 days by cell titer glo assay; assay type: functional, cell-based; settings: MV522; summary of the method: as §3
# COLO 205 = assay: Antiproliferative activity against human COLO 205 cells assessed as inhibition of cell viability measured for 6 to 7 days by cell titer glo assay; assay type: functional, cell-based; summary of the method: as §2
# Jurkat = assay: Antiproliferative activity against human Jurkat cells assessed as inhibition of cell viability measured for 6 to 7 days by cell titer glo assay; assay type: functional, cell-based; summary of the method: as §3
# [7] = Antiproliferative activity against human F-36P cells assessed as inhibition of cell viability measured for 6 to 7 days by cell titer glo assay; assay type: functional, cell-based; summary of the method: as §2
# CRO-AP2 = assay: Antiproliferative activity against human CRO-AP2 cells assessed as inhibition of cell viability measured for 6 to 7 days by cell titer glo assay; assay type: functional, cell-based; summary of the method: as §2
# SW1417 = assay: Antiproliferative activity against human SW1417 cells assessed as inhibition of cell viability measured for 6 to 7 days by cell titer glo assay; assay type: functional, cell-based; summary of the method: as §1
# HN5 = assay: Antiproliferative activity against human HN5 cells assessed as inhibition of cell viability measured for 6 to 7 days by cell titer glo assay; assay type: functional, cell-based; summary of the method: as §3
# [8] = Antiproliferative activity against human RKOE6 cells assessed as inhibition of cell viability measured for 6 to 7 days by cell titer glo assay; assay type: functional, cell-based; summary of the method: as §1
# [9] = Toxicity in SCID nude mouse xenografted with human A549 cells assessed as drug tolerance at 25 to 100 mg/kg, ip administered once daily for 5 consecutive days with 2 days off scheduled for 3 cycles measured upto 60 days; assay type: organism-based; settings: in vivo, 1440 h, dose 25-100 mg/kg, time 60 day
# [10] = Antiproliferative activity against human EB1 cells assessed as inhibition of cell viability measured for 6 to 7 days by cell titer glo assay; assay type: functional, cell-based; summary of the method: as §2
# HH = assay: Antiproliferative activity against human HH cells assessed as inhibition of cell viability measured for 6 to 7 days by cell titer glo assay; assay type: functional, cell-based; summary of the method: as §3
# HT-29 = assay: Antiproliferative activity against human HT-29 cells assessed as inhibition of cell viability measured for 6 to 7 days by cell titer glo assay; assay type: functional, cell-based; summary of the method: as §3
# HD-MY-Z = assay: Antiproliferative activity against human HD-MY-Z cells assessed as inhibition of cell viability measured for 6 to 7 days by cell titer glo assay; assay type: functional, cell-based; summary of the method: as §2
# Raji = assay: Antiproliferative activity against human Raji cells assessed as inhibition of cell viability measured for 6 to 7 days by cell titer glo assay; assay type: functional, cell-based; summary of the method: as §1
# [11] = Antiproliferative activity against human A375P cells assessed as inhibition of cell viability measured for 6 to 7 days by cell titer glo assay; assay type: functional, cell-based; summary of the method: as §2
# K562 [12] = assay: Antitumor activity in human K562 cells xenografted in SCID mouse assessed as reduction in tumor growth at 100 mg/kg, ip administered once daily for 5 consecutive days with 2 days off scheduled for 3 cycles measured upto 60 days; assay type: functional, organism-based; settings: time 60.0 day
# [13] = Toxicity in SCID nude mouse xenografted with human SW620 cells assessed as drug tolerance at 25 to 100 mg/kg, ip administered once daily for 5 consecutive days with 2 days off scheduled for 3 cycles measured upto 60 days; assay type: organism-based, SW-620; settings: in vivo, 1440 h, dose 25-100 mg/kg, time < 60 day
# NOMO-1 = assay: Antiproliferative activity against human NOMO-1 cells assessed as inhibition of cell viability measured for 6 to 7 days by cell titer glo assay; assay type: functional, cell-based; summary of the method: as §1
compound,measurement,setting,value
CCn1cc(-c2ccnc3[nH]c(-c4cccc(CN(C)C)c4)cc23)c(-c2ccc(NC(=O)N(C)C)cc2)n1 [GSK-1070916],EC50,SEM cells,3 nM
same,EC50,GDM-1,21 nM
same,Activity,[1],Toxic
same,Activity,[2],>60%
same,EC50,[3],2 nM
same,EC50,OCI-LY19,4 nM
same,EC50,SW48,2 nM
same,EC50,NCI-H157,8 nM
same,EC50,MOLT-3,5 nM
same,EC50,MOLT-4,3 nM
same,EC50,COLO 201,2 nM
same,Activity,[4],< 15%
same,EC50,K562 [5],13 nM
same,EC50,SW480,3 nM
same,EC50,MDA-MB-453,6 nM
same,Activity,HL-60,Active
same,EC50,BXPC-3,3 nM
same,EC50,[6],13 nM
same,EC50,COLO 205,7 nM
same,EC50,Jurkat,3 nM
same,EC50,[7],10 nM
same,EC50,CRO-AP2,3 nM
same,EC50,SW1417,19 nM
same,EC50,HN5,10 nM
same,EC50,[8],7 nM
same,Activity,[9],Non-Toxic
same,EC50,[10],7 nM
same,EC50,HH,18 nM
same,EC50,HT-29,10 nM
same,EC50,HD-MY-Z,4 nM
same,EC50,Raji,3 nM
same,EC50,[11],7 nM
same,Activity,K562 [12],Active
same,Activity,[13],Non-Toxic
same,EC50,NOMO-1,2 nM
